Laboratory results from ChEMBL document CHEMBL1151692, “Substituted hippurates and hippurate analogs as substrates and inhibitors of peptidylglycine alpha-hydroxylating monooxygenase (PHM)” (Bioorg Med Chem, 2008).
Active and inactive are the calls of the source. No cut-off for these calls is given here.

Tests used:
DU-145 [1] = test: Antiproliferative activity against human DU145 cells at 100 uM by trypan blue assay; format: functional
[2] = molecular target: peptidylglycine alpha-amidating monooxygenase (Rattus norvegicus) (UniProt P14925); test: Inhibition of rat peptidylamidoglycolate lyase assessed as ascorbate-independent dealkylation of alpha-hydroxy-hipurate; parameters: concentration or dose not given beside the values; settings: concentration not given here
DU-145 [3] = test: Antiproliferative activity against human DU145 cells at 10 uM after 48 hrs by trypan blue assay; format: functional, cell-based
In short: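 DU 145 cells plated at 50,000 per well, allowed 24 h to adhere, then given medium containing 10 μM 4-HPR as positive control. Viable cells counted by trypan blue exclusion on a hemacytometer, with growth read at 48 h.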

| inhibition [2] [%] | Compound | inhibition at 100 µM (DU-145 [1]) [%] | Activity (DU-145 [3]) |
| --- | --- | --- | --- |
| < 5 | CCOC(=O)CSC(=S)c1ccc(C)cc1 | ≤ 10 | – |
| – | CC1=C(/C=C/C(C)=C/C=C/C(C)=C/C(=O)Nc2ccc(O)cc2)C(C)(C)CCC1 | – | Active |
